Assay [1] addresses T1, Proteasome Macropain subunit MB1 (Homo sapiens) (UniProt P28074).
T1 sequence (whole entry): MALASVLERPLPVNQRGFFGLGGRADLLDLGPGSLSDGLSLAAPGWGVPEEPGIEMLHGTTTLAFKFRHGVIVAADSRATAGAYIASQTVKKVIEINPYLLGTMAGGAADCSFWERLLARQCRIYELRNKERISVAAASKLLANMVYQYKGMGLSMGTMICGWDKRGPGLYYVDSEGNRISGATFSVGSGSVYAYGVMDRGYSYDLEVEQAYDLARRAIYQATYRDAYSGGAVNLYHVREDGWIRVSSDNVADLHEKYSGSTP
As to the kind of experiment: Positive allosteric modulation of latent human erythrocytes 20S proteasome chymotrypsin like activity up to 10 uM using LFP as substrate measured every 2 mins up to 60 mins by fluorescence assay.

Assay [2] deals with T1, Proteasome Macropain subunit MB1 (Homo sapiens). As to the kind of experiment: Negative allosteric modulation of SDS-activated human erythrocytes 20S proteasome chymotrypsin like activity up to 10 uM using LFP as substrate measured every 2 mins up to 60 mins by fluorescence assay.
Assay [3] has the same target. Description: Positive allosteric modulation of latent human erythrocytes 20S proteasome chymotrypsin like activity up to 10 uM using LFP as substrate measured every 2 mins up to 60 mins by fluorescence assay.
Assay [4] deals with Proteasome Macropain subunit (Homo sapiens) (UniProt P49721). As to the kind of experiment: Negative allosteric modulation of SDS-activated human erythrocytes 20S proteasome trypsin like activity at 10 uM using Boc-LRR-AMC as substrate measured every 2 mins up to 60 mins by fluorescence assay.
Proteasome Macropain subunit (Homo sapiens), sequence (P49721 whole entry): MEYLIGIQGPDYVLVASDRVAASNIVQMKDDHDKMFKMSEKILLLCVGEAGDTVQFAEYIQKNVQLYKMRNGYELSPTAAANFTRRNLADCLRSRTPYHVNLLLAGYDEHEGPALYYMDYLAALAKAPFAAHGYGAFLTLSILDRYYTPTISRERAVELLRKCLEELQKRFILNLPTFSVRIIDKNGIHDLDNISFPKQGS
Assay [5] has as its target T2, Proteasome component C5 (Homo sapiens) (UniProt P20618).
T2 sequence (whole entry): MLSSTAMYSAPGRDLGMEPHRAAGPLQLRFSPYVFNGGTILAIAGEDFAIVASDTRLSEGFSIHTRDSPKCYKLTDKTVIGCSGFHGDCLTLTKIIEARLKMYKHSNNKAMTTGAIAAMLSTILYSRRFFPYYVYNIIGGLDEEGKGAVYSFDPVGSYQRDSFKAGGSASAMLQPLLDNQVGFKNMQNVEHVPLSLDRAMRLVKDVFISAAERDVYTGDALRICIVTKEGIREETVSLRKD
Description: Negative allosteric modulation of SDS-activated human erythrocytes 20S proteasome caspase like activity at lower concentration using Z-LLE-AMC as substrate measured every 2 mins up to 60 mins by fluorescence assay.

Assay [6] addresses T1, Proteasome Macropain subunit MB1 (Homo sapiens). As to the kind of experiment: Negative allosteric modulation of SDS-activated human erythrocytes 20S proteasome chymotrypsin like activity using Suc-LLVY-AMC as substrate measured every 2 mins up to 60 mins by fluorescence assay. In outline: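 1.4 nM CP (0.001 mg/mL) in 50 mM Tris-HCl pH 8.0, activated with 0.005% SDS where stated, otherwise latent. Suc-LLVY-AMC at 100 μM final. AMC fluorescence read every 2 min up to 60 min at 37 °C. Activity relative to DMSO-treated enzyme, from at least three independent replicates. Peptide stocks 10 mM in DMSO.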

The target is the same in assay [7]. Description: Positive allosteric modulation of latent human erythrocytes 20S proteasome chymotrypsin like activity at 1 uM using Suc-LLVY-AMC as substrate measured every 2 mins up to 60 mins by fluorescence assay.
The target in assay [8] is T3, 20S proteasome (Homo sapiens) (UniProt P49721+P20618+P28074+P28062+P28065+P28072+P25786+P25787+P25788+P25789+P28066+P60900+O14818+Q8TAA3+P40306+A5LHX3+P49720+P28070+Q99436). As to the kind of experiment: Negative allosteric modulation of SDS-activated human erythrocytes 20S proteasome assessed as reduction in human alpha-synuclein degradation at 10 uM after 1 hr by SDS-PAGE analysis. In outline:
(§1)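 Human α-synuclein or yeast enolase digested by human 20S activated with 0.01% SDS (20S:substrate 1:100 pmol α-syn, 1:10 pmol enolase) in 20 mM HEPES pH 7.4 at 37 °C for 1 h (α-syn) or 4 h (enolase). DMSO at or below 0.05%. SDS–PAGE (12% or 10%) with Coomassie staining; remaining substrate densitometry as percent of control; at least three experiments, mean ± SEM.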

In assay [9] the target is T3, 20S proteasome (Homo sapiens). As to the kind of experiment: Negative allosteric modulation of SDS-activated human erythrocytes 20S proteasome assessed as reduction in yeast enolase degradation at 1 uM after 4 hr by SDS-PAGE analysis.
The target is the same in assay [10]. As to the kind of experiment: Negative allosteric modulation of SDS-activated human erythrocytes 20S proteasome assessed as reduction in yeast enolase degradation at 10 uM after 4 hr by SDS-PAGE analysis.
The target is the same in assay [11]. As to the kind of experiment: Negative allosteric modulation of SDS-activated human erythrocytes 20S proteasome assessed as reduction in human alpha-synuclein degradation at 1 uM after 1 hr by SDS-PAGE analysis. In outline:
as §1

The source made the active and inactive calls. The rule behind the calls is not given here. Residues, ends and D or L forms follow the SMILES beside them.

`N=C(N)NCCC[C@H](NC(=O)[C@H](CCCNC(=N)N)NC(=O)[C@@H](N)CCCNC(=N)N)C(=O)N[C@@H](Cc1ccc(O)cc1)C(=O)N1CCC[C@H]1C(=O)N[C@@H](CCCNC(=N)N)C(=O)N[C@@H](Cc1c[nH]c2ccccc12)C(=O)NCC(=O)O` (H-RRRYPRWG-OH): the result in [1] and in [3] was inactive. In addition, the outcome in [2], in assay [4] and in assay [5] was Active.
Turning to `CC(C)C[C@H](NC(=O)[C@H](Cc1ccc(O)cc1)NC(=O)[C@@H]1CCCN1C(=O)[C@@H]1CCCN1C(=O)[C@H](CCCNC(=N)N)NC(=O)[C@@H]1CCCN1C(=O)[C@H](CCCNC(=N)N)NC(=O)[C@H](CCCNC(=N)N)NC(=O)[C@@H](N)CCCNC(=N)N)C(=O)N1CCC[C@H]1C(=O)N[C@@H](CCCNC(=N)N)C(=O)O` (H-RRRPRPPYLPR-OH), in assay [6], the Activity result was “Dose-dependent effect”. The result in assay [7], in assay [2], in assay [8], in [4] and in assay [5] was Active. Further, the result in [1], in [9], in assay [10] and in assay [3] was inactive.
On to `CC(C)C[C@H](NC(=O)[C@H](Cc1ccc(O)cc1)NC(=O)[C@H](CCCNC(=N)N)NC(=O)[C@H](CCCNC(=N)N)NC(=O)[C@@H](N)CCCNC(=N)N)C(=O)N1CCC[C@H]1C(=O)N[C@@H](CCCNC(=N)N)C(=O)N[C@@H](Cc1ccc(O)cc1)C(=O)N[C@@H](C)C(N)=O` (H-RRRYLPRYA-NH2), for which the Activity result in assay [6] was “Dose-dependent effect”. The result in assay [7], in assay [2], in assay [8], in assay [4] and in assay [5] was Active. Also, the result in assay [1], in assay [9], in assay [10] and in assay [3] was inactive.
For `CC(C)C[C@H](NC(=O)[C@H](Cc1ccc(O)cc1)NC(=O)[C@H](CCCNC(=N)N)NC(=O)[C@H](CCCNC(=N)N)NC(=O)[C@@H](N)CCCNC(=N)N)C(=O)N1CCC[C@H]1C(=O)N[C@@H](CCCNC(=N)N)C(=O)N[C@@H](Cc1c[nH]c2ccccc12)C(=O)NCC(=O)O` (H-RRRYLPRWG-OH), the Activity entry in assay [6] was “Dose-dependent effect”. Further, the result in assay [1] and in assay [3] was inactive. The result in assay [2], in assay [4] and in assay [5] was Active.
As to `CC(C)C[C@H](NC(=O)[C@H](Cc1ccc(O)cc1)NC(=O)[C@@H]1CCCN1C(=O)[C@@H]1CCCN1C(=O)[C@@H]1CCCN1C(=O)[C@@H]1CCCN1C(=O)[C@H](CCCNC(=N)N)NC(=O)[C@H](CCCNC(=N)N)NC(=O)[C@@H](N)CCCNC(=N)N)C(=O)N1CCC[C@H]1C(=O)N[C@@H](CCCNC(=N)N)C(=O)N[C@@H](Cc1c[nH]c2ccccc12)C(=O)NCC(=O)O` (H-RRRPPPPYLPRWG-OH), the result in assay [1] was inactive. For the same compound, the outcome in [2] was Active.
`CC(C)C[C@H](NC(=O)[C@H](Cc1ccc(O)cc1)NC(=O)[C@@H]1CCCN1C(=O)[C@@H]1CCCN1C(=O)[C@H](CCCNC(=N)N)NC(=O)[C@@H]1CCCN1C(=O)[C@H](CCCNC(=N)N)NC(=O)[C@H](CCCNC(=N)N)NC(=O)[C@@H](N)CCCNC(=N)N)C(=O)N1CCC[C@H]1C(=O)N[C@@H](CCCNC(=N)N)C(=O)N[C@@H](Cc1c[nH]c2ccccc12)C(=O)NCC(N)=O` (H-RRRPRPPYLPRWG-NH2): the outcome in assay [1] and in assay [3] was inactive. Besides, the outcome in [2], in assay [4] and in assay [5] was Active.
Take `CC(C)C[C@H](NC(=O)[C@H](Cc1ccc(O)cc1)NC(=O)[C@@H]1CCCN1C(=O)[C@@H]1CCCN1C(=O)[C@H](CCCNC(=N)N)NC(=O)[C@@H]1CCCN1C(=O)[C@H](CCCNC(=N)N)NC(=O)[C@H](CCCNC(=N)N)NC(=O)[C@@H](N)CCCNC(=N)N)C(=O)N1CCC[C@H]1C(=O)N[C@@H](CCCNC(=N)N)C(=O)N[C@@H](Cc1ccccc1)C(=O)NCC(=O)O` (H-RRRPRPPYLPRFG-OH): the outcome in assay [7], in assay [2], in [11], in assay [8], in assay [9] and in assay [10] was Active. Moreover, the result in assay [4] and in [5] was Active. In addition, the result in assay [1] and in assay [3] was inactive.

Values taken from ChEMBL document CHEMBL4371016, “Proline- and Arginine-Rich Peptides as Flexible Allosteric Modulators of Human Proteasome Activity” (J Med Chem, 2019).
